Screening results (PubChem)
CAL PDZ FP-1 = inhibitors of human CAL PDZ peptide binding | Q9HD26 | purified CAL PDZ, TMR-peptide fluorescence polarization, 1 h | inhibition, % at 24.9 µM | 0.92% of 300,000 active | AID 602252;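 active = mean inhibition of at least 30% with at least half of replicates also reaching 30%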;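 also: 0% = DMSO neutral control and 100% = excess unlabeled competitor peptide PRC23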
CAL PDZ FP-2 = inhibitors of human CAL PDZ peptide binding | Q9HD26 | purified CAL PDZ, TMR-peptide fluorescence polarization, 1 h | inhibition, % at 20 µM | 0.02% of 330,000 active | AID 504414;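 active = highest replicate inhibition of at least 40%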;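 also: plate controls were DMSO neutral control wells for no effect and unlabeled competitor peptide control wells for full effect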
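Control set: unlabelled peptide and DMSO controls / Material: purified CerCALP PDZ construct / Timing: 1 h incubation at room temperature before polarization reading / Doses: 20 µM, one dose / Detection: fluorescence polarization (mP)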
miR-122 sensor = inhibitors of miR-122 in Huh7 cells | 0.3% of 340,000 active | activation (reporter increase), % at 12.5 µM | AID 602342 | Huh7 miR-122 Renilla luciferase sensor, 48 h; neutral wells = 0, positive control = 100;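 active = mean replicate activation score at least 90 and every replicate individually at or above 90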;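 also: higher luciferase means less miR-122 activity so hits act as miR-122 inhibitors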
PvdQ acylase = blocks Pseudomonas aeruginosa PvdQ acylase activity; inhibition, % at 10 µM; purified PvdQ acylase, fluorescence plate reader; 0.063% of 340,000 active; in the data active = inhibition above about 30%, passing the limit was not always enough;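 also: 0% = vehicle neutral wells and 100% = reference inhibitor wells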
* marks the source's active call; other numbers are inactive results; · = not tested or not shown; + = active, no number; [ ] = remark or other dose. The list is not random: actives were taken first. Their share in the collection is about 0.95%.

SMILES	CAL PDZ FP-1	CAL PDZ FP-2	miR-122 sensor	PvdQ acylase
Cc1ccsc1C(=O)NNC(=O)c1ccc(NS(=O)(=O)c2cccs2)cc1	0.3	0.3	·	-6.4
O=C(Nc1ccc2c(c1)OCO2)N1CCN(Cc2ccco2)CC1	-5.3	-2.6	·	9.8
NC(=O)C1=CC2C3C=CC2(O)C(=O)OC3O1 (stereo not given)	-2.3	-0.8	135.6*	-9.9
Brc1ccc(-n2cnc(-c3ccccc3)c2)cc1	51.3*	-2.9	10.5	1.8
O=S(=O)(NCc1ccc(Cl)cc1Cl)c1ccc(N2CCOCC2)nc1	36.4*	-1.2	5.0	-9.6
OC(CNCc1cccnc1)COc1ccc2ccccc2c1 (stereo not given)	1.0	0.0	1.7	9.3
CCN(C[C@H]1N[C@@](CC)(C(=O)OC)[C@H]2C(=O)N(C)C(=O)[C@@H]12)S(=O)(=O)c1ccc(C)cc1	-0.9	-1.0	·	7.7
O=C(CSc1ccc(-c2cccc([N+](=O)[O-])c2)nn1)N1CCCCCC1	-0.4	0.6	-6.5	0.4
Cc1cc(-c2n[nH]c(=S)n2-c2ccccc2C)cs1	62.0*	-1.3	·	-9.4
COc1ccc(C)cc1S(=O)(=O)Nc1cc2c3c(c1)CCN3C(=O)CC2	-1.4	-1.9	87.2	-6.2
O=[N+]([O-])c1ccc(-c2cccnc2)cc1	-0.7	-0.5	-2.9	48.8*
O=C(CCC(=O)Nc1ccc(Br)cc1)N/N=C/c1ccccc1O	+	-1.9	-3.2	-3.7
O=C(CCc1c[nH]c2ccccc12)Nc1ccc(S(=O)(=O)Nc2ncccn2)cc1	32.6*	0.3	4.8	-13.2
O=[N+]([O-])/C(C=Nc1ccccc1O)=C\Nc1ccccc1O	35.1*	0.0	-3.0	-7.6
CN(C)S(=O)(=O)c1cc(NC(=O)Cn2ccsc2=N)ccc1Cl	101.0*	0.3	·	-23.5
CC1(C)Oc2ccc(C(=O)N3CCCCC3)cc2N(CC(=O)NCc2ccccc2)C1=O	0.0	-0.8	-1.0	-18.1
CN(C(=O)COc1ccc(Cl)cc1Br)C1CCCCC1	70.6*	-1.7	-0.9	-3.7
CCOc1ccccc1N(CC(=O)Nc1cccnc1)S(=O)(=O)c1ccc(C)cc1	-8.6	-1.0	128.4*	-3.2
Cc1ccc(NC(=O)C(OC(=O)c2ccc(F)cc2)c2ccccc2)cc1Cl (stereo not given)	-1.1	-0.7	137.2*	-18.9
Nc1nnc(N)c2ccccc12	57.2*	-0.6	·	-7.0
COC(=O)CCCCCCCCC(O)CN(C)C (stereo not given)	-1.0	-3.1	·	1.2
CCn1c(CCNC(=O)c2ccc(OC)cc2)nnc1SCC(=O)Nc1ccccc1F	8.3	-0.9	119.7*	3.3
Cc1ccc(NC(=O)COC(=O)Cn2ccc(=O)[nH]c2=O)cc1C	39.8*	-0.4	·	-10.3
COc1cccc(OCCCCN2CC(C)OC(C)C2)c1 (stereo not given)	42.1*	-0.6	2.2	-17.2
COc1ccc(NS(=O)(=O)c2cc(NC(=O)c3cncc(Br)c3)ccc2OC)cc1	-2.3	-1.0	74.7	2.8
SMILES	CAL PDZ FP-1	CAL PDZ FP-2	miR-122 sensor	PvdQ acylase
COCCNC(=O)C[C@H]1C[C@@H]2c3cc(NC(=O)C4CCOCC4)ccc3O[C@@H]2[C@H](CO)O1	·	·	-2.9[16.7 µM]	·
CCc1nc2ccc(C(=O)N3CCN(C(=O)c4ccco4)CC3)cn2c1N(C)CCC(C)C	·	·	-3.8	·
COc1ccc(C(=O)NCC(=O)OCC(=O)Nc2cc([N+](=O)[O-])ccc2F)cc1	+	9.5	·	-20.2
Cc1cc(NC(=O)c2cc(F)c(F)cc2Cl)no1	-1.5	0.3	·	91.6*
COc1cccc(CCNC(=O)C2CCC(=O)N(Cc3cccc(OC)c3)C2)c1 (stereo not given)	0.0	-2.1	5.8	-13.6
Clc1ccc(-c2nnc(-c3ccco3)o2)cc1	-0.1	-4.4	-8.2	58.2*
Cc1ccc(C)c(S(=O)(=O)Nc2cc3c4c(c2)CCC(=O)N4CCC3)c1	·	-1.1	217.9*	5.6
O=C(Nc1ccccc1)c1ccc(Br)o1	-2.6	-0.1	·	3.1
CN(C)C1(CNC(=O)C2CCC(=O)N(CCc3ccc(Cl)cc3)C2)CCCCC1 (stereo not given)	-4.9	87.9*	3.6	-4.3
CC1(C)CC(NC(=O)C2CCN(S(=O)(=O)c3ccc(Cl)c(C(F)(F)F)c3)CC2)CC(C)(C)N1	57.7*	0.3	-8.4	-6.0
CC(=O)NC12CC3CC(C1)CC(C(=O)Nc1ccc(C)c(S(=O)(=O)N4CCCCCC4)c1)(C3)C2	-3.1	-1.4	·	6.4
CCN(CC)S(=O)(=O)c1cc(NS(=O)(=O)c2cccc(Cl)c2)ccc1C	·	-1.0	253.7*	1.0
O=C(NC(=S)Nc1ccccc1)c1cncc(C#Cc2ccccc2)c1	45.4*	0.3	·	-12.4
CCC(=O)N(C)C[C@H]1Oc2ncc(C#CC3(O)CCCC3)cc2C(=O)N([C@@H](C)CO)C[C@@H]1C	·	·	-3.4[16.7 µM]	·
Cc1cccc(NC(=O)CSCC(=O)Nc2ccc(N3CCOCC3)cc2N2CCOCC2)c1	89.1*	0.0	1.0	-11.4
CC(=O)Nc1ccc(S(=O)(=O)Oc2ccc(C=O)cc2)cc1	-1.5	-1.6	-7.7	5.3
Cc1ccc(S(=O)(=O)NC(C)CCc2ccccc2)cc1 (stereo not given)	-1.8	-0.2	10.3	-11.7
CNC(=O)COC(=O)c1ccc(NS(=O)(=O)c2ccc3c(c2)OCCO3)cc1	-1.7	-0.8	·	11.0
CCN1C(=O)C2C(c3ccccc3F)NC(Cc3ccc(O)cc3)(C(=O)OC)C2C1=O (stereo not given)	-1.3	-2.2	-0.3	-12.3
O=C(Nc1ccccc1)c1cc([N+](=O)[O-])ccc1Cl	-1.4	0.1	9.1	1.8
Cc1c(NS(=O)(=O)c2ccc(Br)s2)c(=O)n(-c2ccccc2)n1C	-5.1	-0.3	-3.0	-12.5
O=C(COC(=O)COc1ccc(Cl)cc1Br)NC1CCCCCC1	10.0	-2.2	-12.8	1.0
O=C(NC1CCSC1=O)c1cccc(Cl)c1 (stereo not given)	-1.3	-2.8	0.1	-0.4
COc1ccc(C)cc1S(=O)(=O)Nc1cccc(C)c1	0.2	1.1	·	-20.0
CC(C)(C)CC(=O)NC(=S)Nc1ccccc1[N+](=O)[O-]	101.1*	0.1	·	-14.4
Cc1ccc(S(=O)(=O)Nc2c(C)ccc3nsnc23)cc1	-1.3	-1.6	138.0*	1.7
CN(CCO)c1nc(N)c2c(N)nc3c(c2c1C#N)CC(=O)N3Cc1cccs1	122.9*	0.1	-2.6	-16.4
COC(=O)c1cc(-c2ccccc2)on1	-0.8	-1.4	-5.8	-1.9
CCNC(=O)c1cccc(NC(=O)c2cc(C3CC3)nc3c2cnn3C(C)C)c1	-0.8	-3.9	1.8	-7.4
CC(C)CN(CCCNC(=O)CN1C(=O)COc2ccc(S(=O)(=O)N3CCC(C)CC3)cc21)CC(C)C	3.8	-1.2	2.8	-15.1
